Results as given in ChEMBL document CHEMBL3774362, “Design, synthesis, and evaluation of 2-piperidone derivatives for the inhibition of β-amyloid aggregation and inflammation mediated neurotoxicity” (Bioorg Med Chem, 2016).
Calls of active or inactive are those of the source. The calls are words filed in the database; no cut-off is given here.

Experiments:
[1] = target: Amyloid-beta precursor protein (Homo sapiens) (UniProt P05067); experiment: Inhibition of Amyloid beta (1 to 42) (unknown origin) self aggregation at 20 uM for 24 hrs by Thioflavin T-based fluorometric assay
Outline: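 Aβ1–42 was HFIP-pretreated and dissolved in DMSO to a 200 μM stock. It was mixed with compound in PBS pH 7.4, compound final 20 μM. Incubation was 24 h at room temperature with shaking. 5 μM ThT in 50 mM glycine–NaOH pH 8.5 was then added. Fluorescence was read at ex 435 nm / em 490 nm. Mean ± SD of three independent measurements, each in duplicate.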

BV-2 [2] = experiment: Neuroprotective activity in mouse BV2 cells assessed as inhibition of LPS-stimulated IL-1beta production preincubated for 3 hrs followed by LPS treatment for 12 hrs by ELISA; format: functional, cell-based
Outline: (§1)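 BV-2 microglia were seeded 2 × 10^4 cells/well and pretreated 3 h with compound at 0.0016, 0.008, 0.04, 0.2 and 1 μmol/L. They were then stimulated with LPS (1 μg/mL) for 12 h. Clarified supernatants were assayed by ELISA for the named cytokine.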

BV-2 [3] = experiment: Neuroprotective activity in mouse BV2 cells assessed as inhibition of LPS-stimulated IL6 production preincubated for 3 hrs followed by LPS treatment for 12 hrs by ELISA; format: functional, cell-based; outline: as §1
BV-2 [4] = experiment: Neuroprotective activity in mouse BV2 cells assessed as inhibition of LPS-stimulated TNFalpha production preincubated for 3 hrs followed by LPS treatment for 12 hrs by ELISA; format: functional, cell-based; outline: as §1
[5] = target: Amyloid-beta precursor protein (Homo sapiens) (UniProt P05067); experiment: Inhibition of Amyloid beta (1 to 42) (unknown origin) self aggregation for 24 hrs by Thioflavin T-based fluorometric assay
[6] = Cytotoxicity against mouse BV2 cells assessed as cell viability at 5 uM by MTT assay; format: cell-based; settings: bv-2, 5 µM
Outline: (§2)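 BV-2 murine microglia kept in DMEM-H with 10% FBS at 37 °C, 5% CO2. Cells seeded 1 × 10^4 cells/well and cultured 24 h. Compound then added at 0.008, 0.04, 0.2, 1 and 5 μmol/L, with or without LPS. Viability read by MTT as absorbance at 490 nm.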

SH-SY5Y [7] = experiment: Cytotoxicity against human SH-SY5Y cells at 5 uM by MTT assay; format: cell-based
Outline: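 SH-SY5Y (DMEM/F-12, 10% FBS, 37 °C, 5% CO2) seeded 1 × 10^4 cells/well, grown 24 h, then exposed to compound at 0.04, 0.2, 1 and 5 μmol/L for 24 h. MTT added for a further 4 h; absorbance read at 490 nm. Mean ± SD of three independent experiments.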

[8] = target: Amyloid-beta precursor protein (Homo sapiens) (UniProt P05067); experiment: Inhibition of Amyloid beta (1 to 42 residues) (unknown origin) assessed as no fibril formation at 50 uM after 4 days by atomic force microscopic analysis
Outline: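 Aβ1–42 was pretreated with HFIP and taken up in DMSO. It was incubated in PBS pH 7.4 for 4 days at 30 °C, with or without compound. Final concentrations were 25 μM peptide and 50 μM compound. 10 μL aliquots were deposited on mica for 10 min, rinsed with water and dried under nitrogen. Samples were imaged by tapping-mode AFM.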

SH-SY5Y [9] = experiment: Neuroprotective activity against LPS-stimulated toxicity in human SH-SY5Y cells using compound-conditioned media from LPS-stimulated BV2 cells by MTT assay; format: functional, cell-based
Outline: (§3)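 BV-2 cells were seeded 2 × 10^4/well and pretreated 3 h with compound at 0.2, 1 and 5 μM. They were then stimulated 12 h with LPS 1 μg/mL, and the supernatant was clarified as conditioned medium. SH-SY5Y cells were seeded 5 × 10^3/well, grown 24 h and serum-starved overnight, then exposed to the conditioned medium. Viability was read by MTT at 490 nm. Mean ± SD of three independent experiments.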

[10] = Cytotoxicity against mouse BV2 cells assessed as cell viability at 0.008 to 5 umol/L by MTT assay in presence of LPS; format: cell-based; settings: bv-2; outline: as §2
[11] = target: Myeloid differentiation primary response protein MyD88 (Homo sapiens) (UniProt Q99836); experiment: Inhibition of Flag-tagged MyD88-HA-tagged MyD88 (unknown origin) homodimerization transfected in HEK293 cells after 7 hrs by Co-immunoprecipitation assay; format: cell-based
Outline: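 HEK293 cells were seeded at 9 × 10^5/well and transfected with Flag-MyD88 and HA-MyD88 plasmids. Compound was added 7 h after transfection at 10 and 40 μM. Cells were harvested 24 h post-transfection and lysed in RIPA. Lysates were precleared with protein A/G beads and immunoprecipitated with anti-HA on A/G beads at 4 °C. Captured Flag-MyD88 was detected by western blot.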

SH-SY5Y [12] = experiment: Neuroprotective activity against LPS-induced toxicity in human SH-SY5Y cells assessed as cell viability using compound-conditioned media from LPS-stimulated BV2 cells at 5 uM by MTT assay; format: functional; outline: as §3

Sequence of Amyloid-beta precursor protein (Homo sapiens) (P05067 whole entry, the tested form may be a part): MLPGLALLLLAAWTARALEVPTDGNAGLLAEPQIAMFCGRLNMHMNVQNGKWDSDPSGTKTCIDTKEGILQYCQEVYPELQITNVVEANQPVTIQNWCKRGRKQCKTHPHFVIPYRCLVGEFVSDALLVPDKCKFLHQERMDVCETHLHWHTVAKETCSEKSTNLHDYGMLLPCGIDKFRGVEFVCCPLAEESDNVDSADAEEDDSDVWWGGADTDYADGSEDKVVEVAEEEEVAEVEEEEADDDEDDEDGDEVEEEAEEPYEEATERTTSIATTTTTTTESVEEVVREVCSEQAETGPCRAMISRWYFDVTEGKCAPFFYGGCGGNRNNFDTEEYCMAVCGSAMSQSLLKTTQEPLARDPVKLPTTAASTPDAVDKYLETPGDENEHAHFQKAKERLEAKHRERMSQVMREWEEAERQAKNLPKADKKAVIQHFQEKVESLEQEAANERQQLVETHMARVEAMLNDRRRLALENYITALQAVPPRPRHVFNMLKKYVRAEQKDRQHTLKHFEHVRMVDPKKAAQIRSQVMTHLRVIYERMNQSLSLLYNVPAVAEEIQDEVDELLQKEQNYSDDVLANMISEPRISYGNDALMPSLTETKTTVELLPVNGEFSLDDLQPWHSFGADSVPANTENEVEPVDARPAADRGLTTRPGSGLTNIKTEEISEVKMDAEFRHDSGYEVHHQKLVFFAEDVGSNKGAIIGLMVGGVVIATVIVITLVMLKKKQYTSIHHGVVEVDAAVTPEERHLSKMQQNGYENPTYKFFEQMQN
Sequence of Myeloid differentiation primary response protein MyD88 (Homo sapiens) (Q99836 whole entry): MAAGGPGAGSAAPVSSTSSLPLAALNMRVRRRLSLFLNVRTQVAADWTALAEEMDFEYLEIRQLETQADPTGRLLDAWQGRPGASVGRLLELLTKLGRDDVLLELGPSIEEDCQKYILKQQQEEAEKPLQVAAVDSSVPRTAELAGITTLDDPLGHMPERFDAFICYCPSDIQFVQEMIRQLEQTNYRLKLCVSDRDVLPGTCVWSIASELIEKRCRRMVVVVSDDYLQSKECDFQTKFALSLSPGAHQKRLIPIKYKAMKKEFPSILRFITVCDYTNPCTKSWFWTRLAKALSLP

Question: With `COc1ccc(CN2C(=O)C[C@@H](c3ccccc3)[C@H]([N+](=O)[O-])[C@H]2c2ccc(O)cc2)cc1` (racemic) as the molecule, how does the inhibition [1] read?
Answer: 46.1%

Question: Which inhibition [1] does the source give for `O=C1C[C@@H](c2ccccc2)[C@H]([N+](=O)[O-])[C@@H](c2ccc(O)cc2)N1Cc1ccccc1` (racemic) here?
Answer: 43.6%

Question: Which inhibition [1] does the source give for `COc1ccc(CN2C(=O)C[C@@H](c3ccccc3Cl)[C@H]([N+](=O)[O-])[C@H]2c2ccc(O)cc2)cc1` (racemic) here?
Answer: 28.7%

Question: With `O=C1C[C@@H](c2ccccc2Cl)[C@H]([N+](=O)[O-])[C@@H](c2ccc(O)cc2)N1Cc1cccnc1` (racemic) as the molecule, how does the inhibition [1] read?
Answer: 41.6%

Question: Which inhibition [1] does the source give for `COc1cc(OC)cc([C@@H]2CC(=O)N(Cc3ccccc3)[C@H](c3ccc(O)cc3)[C@H]2[N+](=O)[O-])c1` (racemic) here?
Answer: 55%

Question: Which inhibition [1] does the source give for `COc1cc(OC)cc([C@@H]2CC(=O)N(Cc3cccnc3)[C@H](c3ccc(O)cc3)[C@H]2[N+](=O)[O-])c1` (racemic) here?
Answer: 54%

Question: With `Cc1ccc(CN2C(=O)C[C@@H](c3ccccc3Cl)[C@H]([N+](=O)[O-])[C@H]2c2ccc(O)cc2)cc1` (racemic) as the molecule, how does the inhibition [1] read?
Answer: 46.1%

Question: For `COC(=O)c1ccc(CN2C(=O)C[C@@H](c3ccccc3)[C@H]([N+](=O)[O-])[C@H]2c2ccc(O)cc2)cc1` (racemic), which inhibition [1] is on record?
Answer: 36.3%

Question: Which inhibition [1] does the source give for `COc1cccc(CN2C(=O)C[C@@H](c3ccccc3Cl)[C@H]([N+](=O)[O-])[C@H]2c2ccc(O)cc2)c1` (racemic) here?
Answer: 50%

Question: Which inhibition [1] does the source give for `Cc1ccc([C@@H]2CC(=O)N(Cc3ccccc3)[C@H](c3ccc(O)cc3)[C@H]2[N+](=O)[O-])cc1` (racemic) here?
Answer: 44.1%

Question: With `COc1ccc(CN2C(=O)C[C@@H](c3ccccc3)[C@H]([N+](=O)[O-])[C@H]2c2ccc(O)cc2)cc1OC` (racemic) as the molecule, how does the inhibition [1] read?
Answer: 49.2%

Question: Which inhibition [1] does the source give for `O=C1C[C@@H](c2ccccc2)[C@H]([N+](=O)[O-])[C@@H](c2ccc(O)cc2)N1Cc1ccc(F)cc1` (racemic) here?
Answer: 6.39%

Question: Which inhibition [1] does the source give for `COc1cc([C@@H]2[C@@H]([N+](=O)[O-])[C@H](c3ccccc3Cl)CC(=O)N2Cc2ccccc2)ccc1O` (racemic) here?
Answer: 11.8%

Question: For `COc1ccc(CN2C(=O)C[C@@H](c3ccc(C)cc3)[C@H]([N+](=O)[O-])[C@H]2c2ccc(O)cc2)cc1` (racemic), which inhibition [1] is on record?
Answer: 30.6%

Question: With `COC(=O)c1ccc(CN2C(=O)C[C@@H](c3ccccc3Cl)[C@H]([N+](=O)[O-])[C@H]2c2ccc(O)cc2)cc1` (racemic) as the molecule, how does the Activity (BV-2 [2]) read?
Answer: Dose-dependent effect

Question: What about the IC50 (BV-2 [2]) of the same molecule?
Answer: 3.49 µM

Question: What about the inhibition [1] of the same molecule?
Answer: 33.1%

Question: And the Activity (BV-2 [3])?
Answer: Dose-dependent effect

Question: And the IC50 (BV-2 [3])?
Answer: 0.08 µM

Question: What about the Activity (BV-2 [4]) of the same molecule?
Answer: Dose-dependent effect

Question: What about the IC50 (BV-2 [4]) of the same molecule?
Answer: 0.09 µM

Question: For `COc1cccc(CN2C(=O)C[C@@H](c3cc(OC)cc(OC)c3)[C@H]([N+](=O)[O-])[C@H]2c2ccc(O)cc2)c1` (racemic), which Activity (BV-2 [2]) is on record?
Answer: Dose-dependent effect

Question: What about the IC50 (BV-2 [2]) of the same molecule?
Answer: 0.85 µM

Question: What about the inhibition [1] of the same molecule?
Answer: 56.9%

Question: What about the Activity (BV-2 [3]) of the same molecule?
Answer: Dose-dependent effect

Question: And the IC50 (BV-2 [3])?
Answer: 0.17 µM

Question: And the Activity (BV-2 [4])?
Answer: Dose-dependent effect

Question: What about the IC50 (BV-2 [4]) of the same molecule?
Answer: 0.02 µM

Question: Which inhibition [1] does the source give for `COc1cccc(CN2C(=O)C[C@@H](c3ccc(C)cc3)[C@H]([N+](=O)[O-])[C@H]2c2ccc(O)cc2)c1` (racemic) here?
Answer: 48.9%

Question: With `Cc1ccc(CN2C(=O)C[C@@H](c3ccccc3)[C@H]([N+](=O)[O-])[C@H]2c2ccc(O)cc2)cc1` (racemic) as the molecule, how does the inhibition [1] read?
Answer: 39.9%

Question: For `O=C1C[C@@H](c2ccccc2Cl)[C@H]([N+](=O)[O-])[C@@H](c2ccc(O)cc2)N1Cc1ccccc1` (racemic), which inhibition [1] is on record?
Answer: 11.2%

Question: For `COc1cccc(CN2C(=O)C[C@@H](c3ccccc3)[C@H]([N+](=O)[O-])[C@H]2c2ccc(O)cc2)c1` (racemic), which inhibition [1] is on record?
Answer: 51.7%

Question: Which inhibition [5] does the source give for `O=C1C[C@@H](c2ccccc2)[C@H]([N+](=O)[O-])[C@@H](c2ccc(O)cc2)N1Cc1cccnc1` (racemic) here?
Answer: Dose-dependent effect

Question: And the inhibition [1]?
Answer: 43.3%

Question: With `Cc1ccc(CN2C(=O)C[C@@H](c3ccc(C)cc3)[C@H]([N+](=O)[O-])[C@H]2c2ccc(O)cc2)cc1` (racemic) as the molecule, how does the inhibition [1] read?
Answer: 42.1%

Question: What does the source list for `COc1cc(OC)cc([C@@H]2CC(=O)N(Cc3ccc(OC)c(OC)c3)[C@H](c3ccc(O)cc3)[C@H]2[N+](=O)[O-])c1` (racemic)?
Answer: Activity [6]: Non-toxic; inhibition [5]: Dose-dependent effect; Activity (SH-SY5Y [7]): Non-toxic; Activity (BV-2 [2]): Dose-dependent effect; IC50 (BV-2 [2]): 0.21 µM; inhibition [8]: Active; inhibition [1]: 59.1%; Activity (BV-2 [3]): Dose-dependent effect; IC50 (BV-2 [3]): 0.03 µM; Activity (SH-SY5Y [9]): Dose-dependent effect; Activity (BV-2 [4]): Dose-dependent effect; IC50 (BV-2 [4]): 0.08 µM; Activity [10]: Non-toxic; inhibition [11]: Dose-dependent effect; Activity (SH-SY5Y [12]): 82.92%
